# Bioassay records: PubChem, several laboratories
# Wee1 stabilizer – inhibitors of human Wee1 degradation. P30291. HeLa Luc-Wee1K328M stability, luciferase luminescence; 100% = proteasome inhibitor MG132 effect. reporter increase, % at 5 µM. 220,000 tested, 1.2% active. AID 1321;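 active means activation above the mean of all tested compounds plus 3 SD, set per screening run, cut at about 8.8% in these data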;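 further: cells exposed to compound for 20 h before luminescence read; 0% = DMSO alone and 100% = MG132 at 30 µM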
# CHOP inh – CHOP inhibition in unfolded protein response. CHO-K1 CHOP-promoter luciferase, tunicamycin-induced, 15-18 h. inhibition, % at 10 µM. 220,000 tested, 3.8% active;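 active means compounds that reduced the stress-induced luciferase reporter signal by more than about 70% of percent inhibition, limit read from the data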;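 further: 0% = tunicamycin plus vehicle and 100% = wells without tunicamycin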
# PKD1 inh – blocks activity of human protein kinase D1; Q15139; PKD1 kinase fluorescence polarization assay; inhibition, % (no concentration beside the values); 200,000 tested, 0.056% active
# Target sequence (Q15139 whole entry, looked up): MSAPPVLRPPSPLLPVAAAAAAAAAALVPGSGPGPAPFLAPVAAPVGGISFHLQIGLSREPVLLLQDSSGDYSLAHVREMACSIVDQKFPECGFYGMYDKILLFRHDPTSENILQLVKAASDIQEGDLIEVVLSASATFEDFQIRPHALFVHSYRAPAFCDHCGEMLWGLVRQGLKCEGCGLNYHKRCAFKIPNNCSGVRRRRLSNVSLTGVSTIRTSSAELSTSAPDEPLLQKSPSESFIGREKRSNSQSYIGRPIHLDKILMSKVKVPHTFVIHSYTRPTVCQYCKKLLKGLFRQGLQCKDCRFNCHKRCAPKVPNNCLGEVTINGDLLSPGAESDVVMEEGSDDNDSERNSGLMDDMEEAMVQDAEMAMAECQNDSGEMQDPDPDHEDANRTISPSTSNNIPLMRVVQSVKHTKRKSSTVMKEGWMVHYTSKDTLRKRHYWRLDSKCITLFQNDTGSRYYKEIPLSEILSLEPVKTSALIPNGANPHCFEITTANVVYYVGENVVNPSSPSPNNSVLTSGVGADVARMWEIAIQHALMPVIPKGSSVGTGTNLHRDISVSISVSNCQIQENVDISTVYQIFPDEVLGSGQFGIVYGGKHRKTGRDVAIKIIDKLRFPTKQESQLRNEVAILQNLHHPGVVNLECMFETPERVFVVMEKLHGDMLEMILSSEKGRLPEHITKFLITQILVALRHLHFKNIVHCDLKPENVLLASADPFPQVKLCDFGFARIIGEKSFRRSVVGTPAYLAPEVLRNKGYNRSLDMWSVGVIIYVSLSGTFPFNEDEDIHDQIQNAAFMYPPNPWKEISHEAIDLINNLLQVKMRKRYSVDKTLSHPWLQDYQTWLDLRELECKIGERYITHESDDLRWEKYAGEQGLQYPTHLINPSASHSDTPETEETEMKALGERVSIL
# Arbovirus anti – arbovirus infection inhibition; arbovirus infection cell-based antiviral screen; inhibition, % at 10 µM; 200,000 tested, 0.37% active; in the data active means inhibition above about 30%
# L major viab – inhibitors of Leishmania major promastigote growth. inhibition, % at 10 µM. Leishmania major promastigotes, resazurin fluorescence viability. AID 1063. 200,000 tested, 9% active;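 further: promastigotes grown with compound for 44 hours at 28 °C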
# Rad51 HR inh – Rad51 (human) homologous recombination inhibition | hRad51 DNA strand exchange, fluorescence dequenching | AID 1385 | 200,000 tested, 0.085% active | inhibition, % at 10 µM;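 active means inhibition above 40% at the single screening dose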;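 further: 0% = DMSO control wells and 100% = blanks with heterologous ssDNA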
#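 Test system – preformed human Rad51 ssDNA filaments · Reagent – Donor/quencher-labelled 47-bp dsDNA substrate · Incubation – 37 °C 15-min filament assembly, 30-min compound preincubation, 15-min exchange · Signal – FRET fluorescence dequenching, excitation 485 nm, emission 520 nm · Read-out – percent inhibition from fluorescence, normalised to plate control and blank means · Benchmarks – plate control and blank wells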
# * hit, by the source's call; . = no result shown. In the library only some 12% were active in any assay of this set; here they are far more common. Unless noted, no stated cut-off is given here; in the data, active means inhibition above about 50%; inactive means the rest.
SMILES,Wee1 stabilizer,CHOP inh,PKD1 inh,Arbovirus anti,L major viab,Rad51 HR inh
Cc1ccc(NCC(=O)c2ccccc2)cc1Cl,-1,-5,-10,-7,48,-1
CCCCC(=O)Nc1cc(-c2nc3ncccc3o2)ccc1C,-3,43,-2,-4,99*,-1
CN(NC1CC(=O)N(c2ccccc2)C1=O)c1ccccc1 (stereo unspecified),11*,-5,1,-19,-6,4
Oc1ccc(N2CCN(C(c3cccs3)c3nnnn3CCc3ccccc3)CC2)cc1 (stereo unspecified),-1,34,-3,-27,100*,7
O=C(Nc1sc2c(c1C(=O)O)CCCC2)c1cccs1,3,-7,-8,48*,-8,-13
CCn1cc(CNC(=O)c2cc(COc3ccc(F)cc3F)on2)cn1,7,42,0,0,-6,7
Cc1cc(NC(=O)CSc2nnc(Nc3ccccc3)s2)no1,2,14,-1,10,-8,.
NNc1nc2c(Cl)c(Cl)ccc2s1,3,23,3,20,99*,4
CC(C)(C)NC(=O)C(c1c[nH]c2ccccc12)N(C(=O)Cn1nnc(-c2ccc(Cl)cc2)n1)c1ccccc1F (stereo unspecified),1,41,-1,-8,51*,1
Cc1ccc(C)c(OCCCCn2ccnc2)c1,0,53,-4,0,99*,8
CCCCC1=CC2=C(c3ccco3)C(=O)C(C)(OC(=O)c3ccc(OC)cc3)C(=O)C2=CN1CC(C)C (stereo unspecified),.,79*,.,.,.,2
CCOc1ccc(S(=O)(=O)NCc2ccncc2)cc1,-2,78*,5,11,-3,3
Cn1c(=O)c2c(SCC(=O)Nc3nccs3)nc(C3CC3)nc2n(C)c1=O,0,26,.,.,.,-4
Cc1onc(-c2ccccc2Cl)c1C(=O)N(C)C1CCCCC1,-3,46,8,11,78*,6
CC(C)(C)NC(=O)NC(=O)COC(=O)c1ccc(OC(F)(F)F)cc1,-4,81*,-2,-3,-7,7
Cc1[nH]c2ccccc2c1C(=O)/C=C\c1ccccc1Cl,3,74*,-8,5,20,-1
CCCCCc1ccc(OCCCC[n+]2ccccc2)c(CCCCC)c1,0,-21,-1,-24,101*,31
CCCc1cc(Nc2ccccc2OCC)n2ncnc2n1,-2,-5,3,-9,1,-2
COc1ccc(NC(=O)CSc2ccccn2)cc1,-1,-16,-7,-5,1,6
CCCCNCCOCCOc1ccc(Cl)cc1Br,6,4,0,-37,100*,.
S=C(NC1CCCCC1)NC1CC2C=CC1C2 (stereo unspecified),9.2*,18,.,.,.,.
COC(=O)c1cc(Br)c(=O)n(Cc2ccc3c(c2)OCO3)c1,-1,-2,-3,-13,-5,-3
CC(C)C(=O)N1CCN(c2cc(N3CCN(C)CC3)c(F)cc2[N+](=O)[O-])CC1,4,8,0,10,96*,8
CCc1cccc(CC)c1-n1c(SCn2nnc3ccccc3c2=O)nnc1-c1cccnc1,1,26,-8,-2,67*,.
COC(=O)c1ccc(SCC(=O)NC2CCCC2)c([N+](=O)[O-])c1,-1,20,3,7,60*,1
SMILES,Wee1 stabilizer,CHOP inh,PKD1 inh,Arbovirus anti,L major viab,Rad51 HR inh
Cc1cc(C)n(CCNC(=O)CC2C(=O)NCCN2Cc2ccccc2C(F)(F)F)n1 (stereo unspecified),-2,29,0,3,-2,.
Cc1ccc2cc(C(c3nnnn3Cc3ccccc3)N3CCc4ccccc43)c(=O)[nH]c2c1C (stereo unspecified),-2,32,1,2,44,-15
Cc1ccc(NC(=S)N2CCOCC2)cc1,-2,-6,0,3,-4,-1
N#Cc1ccccc1OCCOCCNC1CCCC1,2,1,1,-3,82*,12
O=C(Nc1nc(=O)c2ccccc2s1)c1ccc(Cl)cc1,7,75*,-11,-18,-1,-4
CC(NC(=O)C(c1ccccc1)c1ccccc1)C(=O)N1CCCCC1 (stereo unspecified),1,-2,5,0,52*,-2
Cc1ccc2c(c1)c(-c1ccccc1)nc1nnnn12,0,9,5,-2,-1,12
N#Cc1ccccc1OCC(=O)NC(=O)NCc1ccco1,-1,-3,.,.,.,14
N#Cc1c(-c2ccco2)cc(-c2cccnc2)nc1N,-2,0,27,-10,18,-13
CCOc1ccc(NC(C)C(=O)N/N=C/c2ccc([N+](=O)[O-])cc2)cc1 (stereo unspecified),-1,-5,-2,5,-5,0
COc1cc(C2NC(=O)NC(C)=C2[N+](=O)[O-])cc(OC)c1OC (stereo unspecified),0,0,.,.,.,20
CC(=O)Nc1ccc(Nc2cc(C)nc3c(-c4ccccc4)cnn23)cc1,-3,21,-2,-12,89*,-2
Cc1ccc(NC(=O)C2(c3ccccc3)CC2(Cl)Cl)cc1C (stereo unspecified),-1,22,8,-8,67*,.
CC1(C)CC(=O)C2=C(C1)NC1=C(C(=O)c3ccccc31)C2c1ccc(Cl)cc1 (stereo unspecified),0,10,1,-17,60*,19
CCN(CC)c1ccc(C(=O)NC(=S)Nc2cc(S(=O)(=O)N3CCOCC3)ccc2-n2cncn2)cc1,-1,27,2,-10,68*,-4
Cc1c(C(=O)Oc2ccc(F)cc2)sc2ncn(Cc3cccc(F)c3)c(=O)c12,-1,41,-3,0,51*,10
O=C1C2CC=CCC2C(=O)N1c1ccc(NCCc2ccc(O)cc2)c([N+](=O)[O-])c1 (stereo unspecified),2,-33,-12,9,18,.
Cn1ncc(Cl)c1C(=O)N1CCN(C(=O)c2ccco2)CC1,5,17,-3,3,-8,-1
O=C1NN=C(c2ccc(Cl)cc2)CC1c1cccc(Br)c1 (stereo unspecified),-1,78*,-5,16,9,2
C/C(=N\NC(=O)C1CC1(c1ccccc1)c1ccccc1)c1cccc([N+](=O)[O-])c1 (stereo unspecified),0,13,9,-1,60*,-12
O=C(C(NS(=O)(=O)c1cccs1)c1ccccc1)N1CCN(c2ccccc2F)CC1 (stereo unspecified),-1,34,-5,8,7,-5
COc1ccc(CC(=O)N2CCNC2=O)cc1,29*,6,7,6,0,-7
Cc1ccc(Cl)cc1NC(=S)N(Cc1ccccc1)Cc1cccnc1,-2,22,4,7,99*,6
